Laboratory results published in ChEMBL document CHEMBL3259710, “C-ring cannabinoid lactones: a novel cannabinergic chemotype” (ACS Med Chem Lett, 2014).

Columns and labels:
Cannabinoid receptor 2 [1] = target: Cannabinoid receptor 2 (Mus musculus, UniProt P47936); test: Displacement of [3H]CP55940 from mouse […] CB2 receptor expressed in HEK293 cells; format: cell-based
How it was run: (§1)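 Competition binding against [3H]CP-55,940. CB1 membranes came from rat brain; CB2 membranes came from HEK293 cells expressing mouse or human CB2. Ki was taken from competition curves by nonlinear regression. Three independent experiments were run in duplicate, and Ki is the mean of the three.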

[2] = Half life in mouse plasma; format: ADME, cell-free
How it was run: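 The compound was incubated in vitro with mouse plasma to test esterase hydrolysis to its acid metabolite. Half-life of the parent compound was determined.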

Cannabinoid receptor 1 [3] = target: T1, Cannabinoid receptor 1 (Rattus norvegicus, UniProt P20272); test: Displacement of [3H]CP55940 from rat brain CB1 receptor; how it was run: as §1
Cannabinoid receptor 2 [4] = target: Cannabinoid receptor 2 (Homo sapiens, UniProt P34972); test: Displacement of [3H]CP55940 from human […] CB2 receptor expressed in HEK293 cells; format: cell-based; how it was run: as §1
Cannabinoid receptor 1 [5] = target: T1, Cannabinoid receptor 1; test: Agonist activity at rat CB1 receptor expressed in HEK293 cells assessed as inhibition of forskolin-induced cAMP level; format: functional, cell-based
[6] = Selectivity ratio of Ki for human CB2 receptor to Ki for rat CB1 receptor
[7] = target: Cannabinoid receptor 1 (Rattus norvegicus) (UniProt P20272); test: Agonist activity at rat CB1 receptor expressed in HEK293 cells assessed as maximum inhibition of forskolin-induced cAMP level; format: functional, cell-based
[8] = Selectivity ratio of Ki for mouse […] CB2 receptor to Ki for rat CB1 receptor

T1 sequence (P20272 whole entry): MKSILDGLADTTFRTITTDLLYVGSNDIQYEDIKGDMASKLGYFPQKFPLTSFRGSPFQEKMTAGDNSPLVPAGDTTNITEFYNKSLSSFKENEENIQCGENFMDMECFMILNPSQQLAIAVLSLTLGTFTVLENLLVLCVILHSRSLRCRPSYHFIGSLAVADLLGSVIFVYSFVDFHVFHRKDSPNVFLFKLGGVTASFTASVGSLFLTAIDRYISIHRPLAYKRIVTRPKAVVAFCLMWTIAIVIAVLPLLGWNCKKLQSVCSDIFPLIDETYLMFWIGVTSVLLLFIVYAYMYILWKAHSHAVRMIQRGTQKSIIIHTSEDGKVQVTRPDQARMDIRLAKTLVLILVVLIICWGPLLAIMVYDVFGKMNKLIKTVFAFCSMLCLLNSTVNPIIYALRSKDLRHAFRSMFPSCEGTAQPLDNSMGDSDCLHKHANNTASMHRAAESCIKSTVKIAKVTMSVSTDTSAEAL
Sequence of Cannabinoid receptor 2 (Homo sapiens, UniProt P34972) (P34972 whole entry): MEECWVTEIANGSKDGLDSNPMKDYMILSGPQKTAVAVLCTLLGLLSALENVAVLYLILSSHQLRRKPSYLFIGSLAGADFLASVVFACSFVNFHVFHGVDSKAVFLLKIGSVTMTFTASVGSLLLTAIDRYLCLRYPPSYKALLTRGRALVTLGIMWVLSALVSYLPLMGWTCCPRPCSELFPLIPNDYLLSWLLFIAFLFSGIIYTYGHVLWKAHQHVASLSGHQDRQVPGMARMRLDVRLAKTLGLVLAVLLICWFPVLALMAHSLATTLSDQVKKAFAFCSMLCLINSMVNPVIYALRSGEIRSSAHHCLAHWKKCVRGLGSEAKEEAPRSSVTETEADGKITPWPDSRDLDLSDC
Sequence of Cannabinoid receptor 2 (Mus musculus, UniProt P47936) (P47936 whole entry): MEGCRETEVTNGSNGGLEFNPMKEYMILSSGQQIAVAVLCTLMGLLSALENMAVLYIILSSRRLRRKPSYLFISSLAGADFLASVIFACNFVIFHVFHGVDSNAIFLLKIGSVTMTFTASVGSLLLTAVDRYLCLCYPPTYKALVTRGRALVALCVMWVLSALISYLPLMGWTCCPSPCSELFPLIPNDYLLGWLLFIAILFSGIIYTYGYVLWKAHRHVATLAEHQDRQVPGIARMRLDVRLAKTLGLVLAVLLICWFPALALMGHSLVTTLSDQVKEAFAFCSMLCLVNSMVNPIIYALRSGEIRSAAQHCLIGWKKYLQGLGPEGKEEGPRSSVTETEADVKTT
Sequence of Cannabinoid receptor 1 (Rattus norvegicus) (P20272 whole entry): as the sequence (P20272 whole entry) above

SMILES	Ki (Cannabinoid receptor 2 [1])	half-life [2]	Ki (Cannabinoid receptor 1 [3])	Ki (Cannabinoid receptor 2 [4])	EC50 (Cannabinoid receptor 1 [5])	Ratio Ki [6]	inhibition [7]	Ratio Ki [8]
CCCCCc1cc(O)c2c(c1)OC(C)(C)[C@@H]1CCC(C)=C[C@@H]21 [DRONABINOL]	0.04 µM	–	–	–	–	–	–	–
CCCCCCC(C)(C)c1cc(O)c2c(c1)OC(C)(C)[C@H](CCC(=O)O)[C@H]2CO	> 1 µM	15.1 min	> 1 µM	> 1 µM	–	–	–	–
CCCCCCC(C)(C)c1cc(O)c2c(c1)OC(C)(C)[C@@H]1CCC(=O)OC[C@@H]21	0.792 µM	–	0.0046 µM	0.052 µM	0.184 µM	11	41%	170
CCCCCCC(C)(C)c1cc(O)c2c(c1)OC(C)(C)[C@H](CCO)[C@H]2CC(=O)O	> 1 µM	–	> 1 µM	> 1 µM	–	–	–	–
CCCCCCC(C)(C)c1cc(O)c2c(c1)OC(C)(C)[C@@H]1CCOC(=O)C[C@@H]21	–	–	–	0.094 µM	–	–	–	–
